Consider 24 compounds from ChEMBL document CHEMBL1144027, “Synthesis and antimycobacterial evaluation of newer 1-cyclopropyl-1,4-dihydro-6-fluoro-7-(substituted secondary amino)-8-methoxy-5-(sub)-4-oxoquinoline-3-carboxylic acids” (Bioorg Med Chem, 2008).

≈ marks a conversion by molar mass, not a printed value.

The MIC is the least concentration at which growth counts as inhibited. A higher MIC goes with weaker potency.

The test system of this test is Mycobacterium tuberculosis. The experiment in a line: Antimycobacterial activity against multidrug resistant Mycobacterium tuberculosis by agar dilution method. The format is functional. In short, it runs like this:
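Agar dilution MIC on Middlebrook 7H11 agar with OADC, following the NCCLS-recommended approach, run in duplicate. The MDR clinical isolate was resistant to isoniazid, rifampicin, ethambutol and ofloxacin.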
On the technique in general: In agar dilution, organisms are placed on agar that contains the substance at set levels.
Turning to `CCN(CC)C(=O)C1CCCN(c2c(F)c([N+](=O)[O-])c3c(=O)c(C(=O)O)cn(C4CC4)c3c2OC)C1` (centres undefined), inhibition of growth (MIC) required 1.55 µM (≈ 0.782 µg/mL).

The compound `COc1c(N2CCN(Cc3ccc4c(c3)OCO4)CC2)c(F)c([N+](=O)[O-])c2c(=O)c(C(=O)O)cn(C3CC3)c12` came in with a minimum inhibitory concentration (MIC) of 0.35 µM (≈ 0.189 µg/mL).

Compound `COc1c(N2CCC3(CC2)OCCO3)c(F)c([N+](=O)[O-])c2c(=O)c(C(=O)O)cn(C3CC3)c12` yielded an MIC of 0.41 µM (≈ 0.19 µg/mL). With `COc1c(N2CC(C)OC(C)C2)c(F)c([N+](=O)[O-])c2c(=O)c(C(=O)O)cn(C3CC3)c12` (centres undefined) the figure was 1.79 µM (≈ 0.779 µg/mL). With `COc1c(N2CCN(C)C(c3ccccc3)C2)c(F)c([N+](=O)[O-])c2c(=O)c(C(=O)O)cn(C3CC3)c12` (centres undefined) the figure was 3.14 µM (≈ 1.56 µg/mL); with `COc1c(N2CCN(C(=O)C3COc4ccccc4O3)CC2)c(F)cc2c(=O)c(C(=O)O)cn(C3CC3)c12` (centres undefined), 0.74 µM (≈ 0.387 µg/mL). `COc1c(N2CCC3(CC2)OCCO3)c(F)cc2c(=O)c(C(=O)O)cn(C3CC3)c12` had an MIC of 1.86 µM (≈ 0.778 µg/mL). Compound `COc1c(N2CCn3cc(C(=O)O)nc3C2)c(F)c([N+](=O)[O-])c2c(=O)c(C(=O)O)cn(C3CC3)c12` showed an MIC of 1.6 µM (≈ 0.78 µg/mL). `COc1ccc(CC2C3=C(CCCC3)CCN2c2c(F)c([N+](=O)[O-])c3c(=O)c(C(=O)O)cn(C4CC4)c3c2OC)cc1` (centres undefined) gave an MIC of 0.33 µM (≈ 0.191 µg/mL). Then `COc1c(N2COCC2(C)C)c(F)c([N+](=O)[O-])c2c(=O)c(C(=O)O)cn(C3CC3)c12`, with 0.93 µM (≈ 0.392 µg/mL). With `NNC(=O)c1ccncc1` [ISONIAZID] the figure was 45.6 µM (≈ 6.25 µg/mL); with `COc1c(N2CCNC(C)C2)c(F)cc2c(=O)c(C(=O)O)cn(C3CC3)c12` (centres undefined) [GATIFLOXACIN], 8.34 µM (≈ 3.13 µg/mL). The compound `COc1c(N2CCn3cc(C(=O)O)nc3C2)c(F)cc2c(=O)c(C(=O)O)cn(C3CC3)c12` had a minimal inhibitory concentration (MIC) of 1.76 µM (≈ 0.779 µg/mL). Then `COc1c(N2CCSCC2)c(F)c([N+](=O)[O-])c2c(=O)c(C(=O)O)cn(C3CC3)c12`, with 1.84 µM (≈ 0.779 µg/mL); and `COc1c(N2CCc3ccccc3C2C(=O)NC(C)(C)C)c(F)c([N+](=O)[O-])c2c(=O)c(C(=O)O)cn(C3CC3)c12` (centres undefined), with 2.82 µM (≈ 1.56 µg/mL).

Compound `COc1ccc(CC2C3=C(CCCC3)CCN2c2c(F)c(N)c3c(=O)c(C(=O)O)cn(C4CC4)c3c2OC)cc1` (centres undefined) yielded an MIC of 2.85 µM (≈ 1.56 µg/mL). With `COc1ccc(CC2C3=C(CCCC3)CCN2c2c(F)cc3c(=O)c(C(=O)O)cn(C4CC4)c3c2OC)cc1` (centres undefined) the figure was 1.46 µM (≈ 0.778 µg/mL). As to `COc1c(N2CC(C)OC(C)C2)c(F)cc2c(=O)c(C(=O)O)cn(C3CC3)c12` (centres undefined), 3.99 µM (≈ 1.56 µg/mL) was the least that counted as inhibitory (MIC). With `COc1c(N2CCN(Cc3ccc4c(c3)OCO4)CC2)c(F)cc2c(=O)c(C(=O)O)cn(C3CC3)c12` the figure was 1.57 µM (≈ 0.778 µg/mL); with `COc1c(N2CCN(C(=O)C3COc4ccccc4O3)CC2)c(F)c([N+](=O)[O-])c2c(=O)c(C(=O)O)cn(C3CC3)c12` (centres undefined), 2.74 µM (≈ 1.56 µg/mL).

As for `COc1c(N2COCC2(C)C)c(F)cc2c(=O)c(C(=O)O)cn(C3CC3)c12`, the minimum inhibitory concentration (MIC) is 2.07 µM (≈ 0.779 µg/mL).

`COc1c(N2CCSCC2)c(F)cc2c(=O)c(C(=O)O)cn(C3CC3)c12` registered an MIC of 2.06 µM (≈ 0.78 µg/mL).

Turning to `COc1c(N2CCN(C(c3ccccc3)c3ccc(Cl)cc3)CC2)c(F)c([N+](=O)[O-])c2c(=O)c(C(=O)O)cn(C3CC3)c12` (centres undefined), the MIC came out at 1.28 µM (≈ 0.777 µg/mL). Then `CCN(CC)C(=O)C1CCCN(c2c(F)cc3c(=O)c(C(=O)O)cn(C4CC4)c3c2OC)C1` (centres undefined), with 3.39 µM (≈ 1.56 µg/mL).
